Published values gathered from unrelated publications.
Compare with care: the assays were run in different laboratories.

SMILES	test	system	setting	measurement	value
CCCCCCOc1ccc2c(=O)c3c([nH]c2c1)CCCC3	metabolic stability	human, liver microsomes	1 µM, pH 7.4	half-life	0.25 h
NCc1cc2c(cc1F)C(=O)N(C1CCC(=O)NC1=O)C2 (stereo not shown)		male cynomolgus monkey, plasma	oral, 0.3 mg/kg	AUC(0-inf)	5.5 ng·h/mL
Cc1nc2ccc(OCc3ccc(C(F)(F)F)cc3)cc2[nH]1		male BALB/c mouse, plasma	intravenous, 1 mg/kg	MRT(0-inf)	1.54 h
COC1=CC(c2ccc[nH]2)=N/C1=C\c1[nH]c(Cc2ccc(OC(F)(F)F)cc2)cc1Cc1ccc(OC(F)(F)F)cc1		male CD-1 mouse, plasma	oral, 40 mg/kg, single dose	MRT(0-t)	23.1 h
O=c1c2c([nH]c3cc(OCc4ccc(OC(F)(F)F)cc4)ccc13)CCCC2	metabolic stability	human, liver microsomes	1 µM, pH 7.4	half-life	0.627 h
OCc1nc2ccc(NCc3ccc(C(F)(F)F)cc3)cc2[nH]1		male BALB/c mouse, plasma	oral, 10 mg/kg	MRT(0-inf)	1.9 h
CCOC(=O)C1=C(CN2CCC[C@@H]2C(=O)Nc2ccc(B(O)O)cc2)NC(c2nccs2)=N[C@H]1c1ccc(F)cc1Br		CD-1 mouse, plasma	intravenous, 2 mg/kg	MRT(0-inf)	0.57 h
CC[C@H](C)[C@H](NC(=O)[C@@H]1CCCN1C(=O)CNC(=O)[C@H](Cc1ccccc1)NC(=O)[C@H](CC(N)=O)NC(=O)[C@H](CC(N)=O)NC(=O)[C@H](CO)NC(=O)[C@H](CO)NC(=O)[C@H](Cc1c[nH]cn1)NC(=O)[C@H](CCCNC(=N)N)NC(=O)[C@H](CC(C)C)NC(=O)[C@H](Cc1ccccc1)NC(=O)[C@H](CCC(=O)O)NC(=O)[C@H](C)NC(=O)[C@H](CC(C)C)NC(=O)[C@H](CCCNC(=N)N)NC(=O)[C@H](CCC(N)=O)NC(=O)[C@@H](NC(=O)[C@H](C)NC(=O)[C@@H]1CSSC[C@H](NC(=O)[C@H](CCCCN)NC(=O)CC[C@H](NC(=O)CCCCCCCCCCCCCCCCCCC(=O)O)C(=O)O)C(=O)N[C@@H](CC(N)=O)C(=O)N[C@@H]([C@@H](C)O)C(=O)N[C@@H](C)C(=O)N[C@@H]([C@@H](C)O)C(=O)N1)[C@@H](C)O)C(=O)N[C@@H](CC(C)C)C(=O)N1CCC[C@H]1C(=O)N1CCC[C@H]1C(=O)N[C@H](C(=O)N[C@@H](CC(N)=O)C(=O)N[C@H](C(=O)NCC(=O)N[C@@H](CO)C(=O)N[C@@H](CC(N)=O)C(=O)N[C@H](C(=O)N1CCC[C@H]1C(N)=O)[C@@H](C)O)C(C)C)[C@@H](C)O		cynomolgus monkey, plasma	subcutaneous, 20 nmol/kg, single dose	AUC(0-inf)	39.3 µM·h
COC1=CC(c2ccc[nH]2)=N/C1=C\c1cc(Cc2ccc(OC(F)(F)F)cc2)c(C)[nH]1.Cl		male CD-1 mouse, liver	oral, 40 mg/kg, single dose	MRT(0-t)	34.8 h
CCN(CC)CCNC(=O)c1c(C)[nH]c(/C=C2\C(=O)Nc3ccc(F)cc32)c1C	metabolic stability	human, liver microsomes	1 µM, pH 7.4	half-life	0.458 h
